Reference: ChEMBL document CHEMBL1140385, “Synthesis and antibacterial activity of 3-substituted-6-(3-ethyl-4-methylanilino)uracils” (J Med Chem, 2005)
≈ marks a conversion by molar mass, not a printed value.

What was measured:
Staphylococcus aureus [1] = assay: In vitro minimum inhibitory concentration against Staphylococcus aureus upon incubation at 37 degree C for 16 to 24 hr by dissolving in DMSO (1%); assay type: functional
Enterococcus faecalis [2] = assay: In vitro minimum inhibitory concentration against Enterococcus faecalis upon incubation at 37 degree C for 16 to 24 hr by dissolving in DMSO (1%); assay type: functional
In short: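 Log-phase E. faecalis was grown in brain-heart infusion broth and seeded at (3-7) × 10^5 CFU/mL. Duplicate 2-fold dilutions ran from 20 to 1.25 µg/mL, final 1% DMSO. After 16-24 h at 37 °C with shaking, OD600 was read.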

Staphylococcus aureus [3] = assay: In vitro minimum inhibitory concentration against Methicillin-resistant Staphylococcus aureus upon incubation at 37 degree C for 16 to 24 hr by dissolving in DMSO (1%); assay type: functional
In short: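 Broth microdilution (modified NCCLS M7-A4). Staphylococci grown to log phase in Luria broth, seeded at (3-7) × 10⁵ CFU/mL. Compounds 2-fold diluted from DMSO stocks, 20 to 1.25 µg/mL, final 1% DMSO, in duplicate. Incubated 37 °C, 16-24 h, with shaking. OD600 read.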

Staphylococcus aureus [4] = assay: In vitro minimum inhibitory concentration against Staphylococcus aureus (Smith) upon incubation at 37 degree C for 16 to 24 hr by dissolving in DMSO (1%); assay type: functional
[5] = target: DNA polymerase III PolC-type (Bacillus subtilis (strain 168), UniProt P13267); assay: Inhibitory concentration against Bacillus subtilis DNA polymerase IIIC using [3H]dTMP 250 pM (30 degree C for 10 min)
In short: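 Homogeneous recombinant B. subtilis pol IIIC, 0.025-0.06 units, acted on activated calf thymus DNA with Mg2+, DTT, glycerol, dATP, dCTP, dTTP and [3H]dTTP, without dGTP. Compounds were serially diluted from DMSO. Reactions ran 10 min at 30 °C, were stopped with TCA-pyrophosphate, and the filter-collected precipitate was scintillation counted. Apparent Ki was read directly from this truncated assay; average standard deviation ±44%.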

Bacillus subtilis = assay: In vitro minimum inhibitory concentration against Bacillus subtilis upon incubation at 37 degree C for 16 to 24 h; assay type: functional
Staphylococcus aureus [6] = assay: Serum effect on MIC against Staphylococcus aureus (Smith) as ratio of MIC value in presence and absence of 50% fetal calf serum; assay type: functional
In short: (§1)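 Broth microdilution MIC was repeated with 50% fetal calf serum added to the growth medium (LB for S. aureus, brain-heart infusion broth for E. faecalis). The inoculum was (3-7) × 10^5 CFU/mL in 1% DMSO, incubated at 37 °C for 16-24 h, and read by OD600. The serum effect is the MIC with serum relative to the MIC without serum.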

Enterococcus faecium [7] = assay: In vitro minimum inhibitory concentration against Vancomycin resistant Enterococci faecium upon incubation at 37 degree C for 16 to 24 hr by dissolving in DMSO (1%); assay type: functional
In short: (§2)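 Broth microdilution (modified NCCLS M7-A4). Enterococci grown to log phase in brain-heart infusion broth, seeded at (3-7) × 10⁵ CFU/mL. Compounds 2-fold diluted from DMSO stocks, 20 to 1.25 µg/mL, final 1% DMSO, in duplicate. Incubated 37 °C, 16-24 h, with shaking. OD600 read.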

Enterococcus faecium [8] = assay: In vitro minimum inhibitory concentration against Enterococcus fecium upon incubation at 37 degree C for 16 to 24 hr by dissolving in DMSO (1%); assay type: functional; in short: as §2
[9] = Maximum plasma concentration in mouse after subcutaneous administration at 20 mg/kg; assay type: ADME, organism-based; set-up: dose 20 mg/kg, route subcutaneous; settings: sc
In short: (§3)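 Male Swiss-Webster mice got single sc doses of 20 or 60 mg/kg in 30% aqueous HP-β-cyclodextrin, or 20, 200 or 400 mg/kg in KOH-neutralized PBS. Groups of three were bled by cardiac puncture before dosing and at 5, 15, 30, 60, 120 and 180 min, plus 360 min at 400 mg/kg. Plasma drug was measured by C18 reverse-phase HPLC at 282 nm against a spiked-plasma standard curve.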

[10] = Maximum time taken to reach Cmax was determined in mouse after subcutaneous administration at 20 mg/kg; assay type: ADME, organism-based; set-up: dose 20 mg/kg, route subcutaneous; settings: in vivo, sc; in short: as §3
[11] = Maximum plasma concentration in mouse after intravenous administration at 20 mg/kg; assay type: ADME, organism-based; set-up: dose 20 mg/kg, route intravenous
In short: (§4)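 Male Swiss-Webster mice (20-24 g) got a 20 mg/kg tail-vein iv bolus, either in 30% aqueous HP-β-cyclodextrin or in PBS neutralized with KOH. Groups of three were bled by cardiac puncture under halothane before dosing and at 2, 5, 15, 30, 60 and 120 min. Heparinized plasma was MeCN-treated and run on C18 HPLC at 282 nm against a spiked-plasma standard curve.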

[12] = Area under the plasma concentration curve determined in mouse after intravenous administration at 20 mg/kg; assay type: ADME, organism-based; set-up: dose 20 mg/kg, route intravenous; settings: in vivo; in short: as §4
Staphylococcus aureus [13] = assay: Effect on survival of staphylococcus aureus (Smith) ip-infected mice at a concentration 20 mg/kg; assay type: functional
In short: (§5)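 Male pathogen-free Swiss-Webster mice (20-24 g), groups of five, infected ip with ca. 10⁸ CFU log-phase S. aureus Smith (grown 37 °C in LB, washed, in 0.5 mL LB). Single ip dose 15 min post-infection, in 10% DMSO/peanut oil or PBS. Survivors counted at 72 h post-infection.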

[14] = Maximum time taken to reach Cmax was determined in mouse after subcutaneous administration at 60 mg/kg; assay type: ADME, organism-based; set-up: dose 60 mg/kg, route subcutaneous; settings: in vivo, sc; in short: as §3
[15] = Area under the plasma concentration curve determined in mouse after subcutaneous administration at 20 mg/kg; assay type: ADME, organism-based; set-up: dose 20 mg/kg, route subcutaneous; settings: in vivo, sc; in short: as §3
Staphylococcus aureus [16] = assay: Effect on survival of staphylococcus aureus (Smith) ip-infected mice at a concentration 10 mg/kg; assay type: functional; in short: as §5
[17] = Maximum plasma concentration in mouse after subcutaneous administration at 60 mg/kg; assay type: ADME, organism-based; set-up: dose 60 mg/kg, route subcutaneous; settings: sc; in short: as §3
[18] = Half life in mouse after subcutaneous administration at 20 mg/kg; assay type: ADME, organism-based; set-up: dose 20 mg/kg, route subcutaneous; settings: in vivo, sc; in short: as §3
[19] = Area under the plasma concentration curve determined in mouse after subcutaneous administration at 60 mg/kg; assay type: ADME, organism-based; set-up: dose 60 mg/kg, route subcutaneous; settings: in vivo, sc; in short: as §3
[20] = Half life in mouse after intravenous administration at 20 mg/kg; assay type: ADME, organism-based; set-up: dose 20 mg/kg, route intravenous; settings: in vivo; in short: as §4
[21] = Area under the plasma concentration curve determined in mouse after peroral administration at 200 mg/kg; assay type: ADME, organism-based; set-up: dose 200 mg/kg, route oral; settings: in vivo, po
In short: (§6)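 A single 200 mg/kg gavage dose in KOH-neutralized PBS was given to male Swiss-Webster mice. Blood was taken by cardiac puncture under halothane before dosing and at 15, 30, 60, 120 and 180 min. Heparinized plasma was deproteinized with equal-volume MeCN and quantified by C18 HPLC (282 nm) against a standard curve from compound-spiked plasma.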

[22] = Half life in mouse after peroral administration at 200 mg/kg; assay type: ADME, organism-based; set-up: dose 200 mg/kg, route oral; settings: in vivo, po; in short: as §6
[23] = Area under the plasma concentration curve determined in mouse after subcutaneous administration at 400 mg/kg; assay type: ADME, organism-based; set-up: dose 400 mg/kg, route subcutaneous; settings: in vivo, sc; in short: as §3
[24] = Maximum time taken to reach Cmax was determined in mouse after peroral administration at 200 mg/kg; assay type: ADME, organism-based; set-up: dose 200 mg/kg, route oral; settings: in vivo, po; in short: as §6
Enterococcus faecalis [25] = assay: Serum effect on MIC of compound was measured against Enterococcus faecalis as ratio of MIC value in presence and absence of 50% fetal calf serum; assay type: functional; in short: as §1
[26] = Maximum plasma concentration in mouse after peroral administration at 200 mg/kg; assay type: ADME, organism-based; set-up: dose 200 mg/kg, route oral; settings: po; in short: as §6
[27] = Area under the plasma concentration curve determined in mouse after subcutaneous administration at 200 mg/kg; assay type: ADME, organism-based; set-up: dose 200 mg/kg, route subcutaneous; settings: in vivo, sc; in short: as §3
Staphylococcus aureus [28] = assay: Effect on survival of staphylococcus aureus (Smith) ip-infected mice at 20 mg/kg; assay type: functional; in short: as §5

Chain of DNA polymerase III PolC-type (P13267 whole entry, the tested form may be a part): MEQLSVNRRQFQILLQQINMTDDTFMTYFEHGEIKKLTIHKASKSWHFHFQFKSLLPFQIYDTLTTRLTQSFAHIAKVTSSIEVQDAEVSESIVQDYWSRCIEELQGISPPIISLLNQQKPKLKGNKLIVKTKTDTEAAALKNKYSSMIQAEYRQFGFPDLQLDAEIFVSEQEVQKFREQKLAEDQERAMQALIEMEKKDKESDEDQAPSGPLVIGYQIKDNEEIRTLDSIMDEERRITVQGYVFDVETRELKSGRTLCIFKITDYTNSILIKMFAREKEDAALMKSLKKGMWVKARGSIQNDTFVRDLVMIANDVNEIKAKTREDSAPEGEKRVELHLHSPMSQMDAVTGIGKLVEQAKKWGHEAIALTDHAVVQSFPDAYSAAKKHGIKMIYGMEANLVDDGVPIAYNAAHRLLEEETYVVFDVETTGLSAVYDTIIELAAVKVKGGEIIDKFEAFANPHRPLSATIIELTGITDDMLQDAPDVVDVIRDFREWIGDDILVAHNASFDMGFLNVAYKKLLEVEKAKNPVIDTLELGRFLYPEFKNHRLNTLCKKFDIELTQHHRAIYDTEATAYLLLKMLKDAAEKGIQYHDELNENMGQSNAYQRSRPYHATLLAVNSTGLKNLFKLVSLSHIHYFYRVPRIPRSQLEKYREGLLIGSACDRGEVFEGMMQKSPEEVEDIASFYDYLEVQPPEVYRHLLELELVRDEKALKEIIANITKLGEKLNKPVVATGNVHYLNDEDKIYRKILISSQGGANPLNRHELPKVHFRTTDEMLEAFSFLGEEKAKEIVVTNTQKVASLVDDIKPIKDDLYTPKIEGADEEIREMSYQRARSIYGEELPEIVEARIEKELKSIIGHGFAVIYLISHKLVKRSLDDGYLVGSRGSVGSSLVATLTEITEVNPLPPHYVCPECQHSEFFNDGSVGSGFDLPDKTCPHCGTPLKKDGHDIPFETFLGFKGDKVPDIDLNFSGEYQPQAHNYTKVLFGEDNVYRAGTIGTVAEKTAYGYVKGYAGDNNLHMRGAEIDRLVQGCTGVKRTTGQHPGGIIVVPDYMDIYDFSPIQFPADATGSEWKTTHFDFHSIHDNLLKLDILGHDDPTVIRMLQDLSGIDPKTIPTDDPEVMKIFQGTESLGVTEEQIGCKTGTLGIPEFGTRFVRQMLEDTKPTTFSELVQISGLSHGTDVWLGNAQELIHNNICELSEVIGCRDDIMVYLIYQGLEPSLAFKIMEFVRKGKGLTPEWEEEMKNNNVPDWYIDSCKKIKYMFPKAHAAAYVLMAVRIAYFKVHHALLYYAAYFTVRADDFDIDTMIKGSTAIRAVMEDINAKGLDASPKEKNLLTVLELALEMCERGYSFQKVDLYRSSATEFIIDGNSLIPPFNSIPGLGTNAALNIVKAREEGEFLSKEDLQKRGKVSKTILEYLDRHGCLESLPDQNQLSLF

SMILES	MIC (Staphylococcus aureus [1])	MIC (Enterococcus faecalis [2])	MIC (Staphylococcus aureus [3])	MIC (Staphylococcus aureus [4])	Ki [5]	MIC (Bacillus subtilis)	MIC+/MIC- (Staphylococcus aureus [6])	MIC (Enterococcus faecium [7])	MIC (Enterococcus faecium [8])	AUC [12]	Activity (Staphylococcus aureus [13])	AUC [15]	Activity (Staphylococcus aureus [16])	MIC+/MIC- (Enterococcus faecalis [25])	also measured
CCc1cc(Nc2cc(=O)n(CCOCCOc3ccccc3)c(=O)[nH]2)ccc1C	20 µg/mL (≈ 48.8 µM)	5 µg/mL (≈ 12.2 µM)	20 µg/mL (≈ 48.8 µM)	20 µg/mL (≈ 48.8 µM)	56 nM	< 1.25 µg/mL	>5.6	5 µg/mL (≈ 12.2 µM)	2.5 µg/mL (≈ 6.11 µM)						
CCc1cc(Nc2cc(=O)n(CCCCO)c(=O)[nH]2)ccc1C		5 µg/mL (≈ 15.8 µM)	5 µg/mL (≈ 15.8 µM)	5 µg/mL (≈ 15.8 µM)	55 nM		7.5	5 µg/mL (≈ 15.8 µM)	5 µg/mL (≈ 15.8 µM)	4800 ng·h/mL	5	7780 ng·h/mL	3		Cmax [9]: 5100 ng/mL; Tmax [10]: 15 min; Cmax [11]: 53000 ng/mL; Tmax [14]: 15 min; Cmax [17]: 13000 ng/mL; half-life [18]: 29.3 min; AUC [19]: 20200 ng·h/mL; half-life [20]: 33 min
CCc1cc(Nc2cc(=O)n(CCCCN3CCOCC3)c(=O)[nH]2)ccc1C.Cl	10 µg/mL	5 µg/mL	10 µg/mL		52 nM		1.7	5 µg/mL	10 µg/mL	3900 ng·h/mL	5	6770 ng·h/mL	4	2	AUC [21]: 15400 ng·h/mL; half-life [22]: 111 min; AUC [23]: 50700 ng·h/mL; Tmax [24]: 60 min; Cmax [26]: 7300 ng/mL; AUC [27]: 26900 ng·h/mL
CCc1cc(Nc2cc(=O)n(CCCCN3CCOCC3)c(=O)[nH]2)ccc1C	10 µg/mL (≈ 25.9 µM)	5 µg/mL (≈ 12.9 µM)	10 µg/mL (≈ 25.9 µM)				2.3	5 µg/mL (≈ 12.9 µM)	2.5 µg/mL (≈ 6.47 µM)				2	3.2	Activity (Staphylococcus aureus [28]): 4
CCn1cc(C(=O)O)c(=O)c2cc(F)c(N3CCNCC3)cc21 [NORFLOXACIN]	0.625 µg/mL (≈ 1.96 µM)	2.5 µg/mL (≈ 7.83 µM)	40 µg/mL (≈ 125 µM)	0.156 µg/mL (≈ 0.489 µM)		0.313 µg/mL (≈ 0.98 µM)	0.4	80 µg/mL (≈ 251 µM)	10 µg/mL (≈ 31.3 µM)					2.2	
CN[C@H](CC(C)C)C(=O)N[C@H]1C(=O)N[C@@H](CC(N)=O)C(=O)N[C@H]2C(=O)N[C@H]3C(=O)N[C@H](C(=O)N[C@H](C(=O)O)c4cc(O)cc(O)c4-c4cc3ccc4O)[C@H](O)c3ccc(c(Cl)c3)Oc3cc2cc(c3O[C@@H]2O[C@H](CO)[C@@H](O)[C@H](O)[C@H]2O[C@H]2C[C@](C)(N)[C@H](O)[C@H](C)O2)Oc2ccc(cc2Cl)[C@H]1O [VANCOMYCIN]		0.625 µg/mL (≈ 0.431 µM)	0.625 µg/mL (≈ 0.431 µM)					> 20 µg/mL	1.25 µg/mL (≈ 0.863 µM)		5		5		
